In PMC7701984 (Journal of medicinal chemistry, 2019):
Marks after values point to notes of the source that are not given here.

Columns and labels:
BFI = conditions: read-out: ITC Kd for BFI; previous ITC experiments; cited from earlier work
BTN3A1 BFI(R448A) = BTN3A1 BFI(R448A) (Homo sapiens, UniProt O00481, R448A); assay: GDP-BODIPY fluorescence polarization competitive binding assay, BFI; conditions: n ≥ 3
BTN3A1 BFI(M424A) = BTN3A1 BFI(M424A) (Homo sapiens, UniProt O00481, M424A); assay: as above; conditions: n ≥ 3, ambiguous, approximate slope estimated by GraphPad
Chain of BTN3A1 BFI(M424A) (O00481 272-513 M424A limits assumed): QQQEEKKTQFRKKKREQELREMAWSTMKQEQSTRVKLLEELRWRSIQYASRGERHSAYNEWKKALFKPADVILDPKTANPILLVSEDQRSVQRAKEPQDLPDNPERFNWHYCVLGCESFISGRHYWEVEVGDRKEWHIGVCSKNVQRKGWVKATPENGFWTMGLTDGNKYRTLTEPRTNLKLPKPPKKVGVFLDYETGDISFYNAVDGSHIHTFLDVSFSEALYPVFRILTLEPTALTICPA

BTN3A1 BFI(W421A) = BTN3A1 BFI(W421A) (Homo sapiens, UniProt O00481, W421A); assay: as above; conditions: n ≥ 3
Chain of BTN3A1 BFI(W421A) (O00481 272-513 W421A limits assumed): as the sequence (O00481 272-513 M424A limits assumed) above, with W150A, A153M counted along it

BTN3A1 BFI(R499A) = BTN3A1 BFI(R499A) (Homo sapiens, UniProt O00481, R499A); assay: as above; conditions: n ≥ 3
Chain of BTN3A1 BFI(R499A) (O00481 272-513 R499A limits assumed): as the sequence (O00481 272-513 M424A limits assumed) above, with A153M, R228A counted along it

Vγ9Vδ2 T cells [1] = assay: Vγ9Vδ2 T cell proliferation assay; assay type: cell-based, human; conditions: for T cell expansion above non-stimulated baseline: positive controls at 0.1 μM; for signs of Vγ9Vδ2 T cell stimulation: proliferation assay, Supplemental Figure S1C–D
BTN3A1 BFI(R442A) = BTN3A1 BFI(R442A) (Homo sapiens, UniProt O00481, R442A); assay: GDP-BODIPY fluorescence polarization competitive binding assay, BFI; conditions: n ≥ 3
Chain of BTN3A1 BFI(R442A) (O00481 272-513 R442A limits assumed): as the sequence (O00481 272-513 M424A limits assumed) above, with A153M, R171A counted along it

wt-BFI domain of BTN3A1 = wt-BFI domain of BTN3A1 (Homo sapiens, UniProt O00481); assay: GDP-BODIPY fluorescence polarization competitive binding assay, wt-BFI; conditions: n ≥ 3
Chain of wt-BFI domain of BTN3A1 (O00481 272-513 limits assumed): as the sequence (O00481 272-513 M424A limits assumed) above, with A153M counted along it

[2] = test system: Human PBMCs containing naïve Vγ9Vδ2 T cells; assay: IFN-γ production of PBMCs by ELISA; assay type: cell-based; conditions: for EC50: Homo sapiens, PBMC, 48 h, read-out: IFN-γ EC50 (μM) with 95% CI
Vγ9Vδ2 T cells [3] = conditions: read-out: Proliferation EC50 (μM) with 95% CI; footnote a; ref Hsiao 2014; cited from earlier work
BTN3A1 = conditions: previously reported ITC experiments; no reference given; cited from earlier work
[4] = test system: peripheral blood mononuclear cells (PBMCs); assay: Ligand uptake: disappearance of prodrug from media incubated with PBMCs; assay type: in vitro ADME; conditions: 10 μM with PBMCs, 24 hours, 37 °C
In short: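 PBMCs at 1,000,000 cells/mL in T cell media were incubated at 37 °C with test prodrug at 10 μM final, or with media alone. Samples were taken at 0, 6, 24 and 48 h and spun. The supernatant was mixed with acetonitrile, re-spun and stored at −20 °C. UPLC-MS used a C18 column with a 25–80% acetonitrile gradient over 8 min. The integrated molecular-ion signal was expressed relative to t = 0.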

[5] = dose-response, 48 hours, concentration not given

Chain of BTN3A1 BFI(R448A) (O00481 272-513 R448A limits assumed): as the sequence (O00481 272-513 M424A limits assumed) above, with A153M, R177A counted along it

C/C(=C\COP(=O)(O)OP(=O)(O)O)CO [Compound 1, (E)-4-hydroxy-3-methyl-but-2-enyl diphosphate]
Kd (BFI): 2.36 µM
Probe displacement (mP) range with 95% CI (BTN3A1 BFI(R448A)): 26.2 (12 – 40) mP
Probe displacement (mP) range with 95% CI (BTN3A1 BFI(M424A)): 59.1^a (38 – 81) ^* mP
Probe displacement (mP) range with 95% CI (BTN3A1 BFI(W421A)): 56.7 (40 – 73) ^* mP
Probe displacement (mP) range with 95% CI (BTN3A1 BFI(R499A)): 55.0 (21 – 78) ^* mP
T cell expansion above non-stimulated baseline (Vγ9Vδ2 T cells [1]): significantly expanded T cells
Probe displacement (mP) range with 95% CI (BTN3A1 BFI(R442A)): 19.4 (13 – 26) mP
Probe displacement (mP) range with 95% CI (wt-BFI domain of BTN3A1): 30.6 (25 – 36) mP

O=P(O)(O)C(O)(Cn1ccnc1)P(=O)(O)O [Compound 4, zoledronate]
stimulation of IFN-γ production [2, 5]: Neither zoledronate (4) nor sodium diphosphate stimulated IFN-γ production

C/C(=C\CCP(=O)(O)O)CO [Compound 5]
EC50 (Vγ9Vδ2 T cells [3]): 4 µM
ITC dissociation constant (Kd) (BTN3A1): not calculable

C/C(=C\CCP(=O)(OCOC(=O)C(C)(C)C)OCOC(=O)C(C)(C)C)CO [Compound 6]
parent ion detected in media relative to t = 0 [4]: less than 1%
T cell expansion above non-stimulated baseline (Vγ9Vδ2 T cells [1]): significantly expanded T cells

C/C(=C\CCP(=O)(O)CP(=O)(O)O)CO [Compound 7]
stimulation of IFN-γ production at 100 μM ([2]; 100 μM, 48 hours): did stimulate IFN-γ production
EC50 [2]: > 100 µM

C/C(=C\CCP(=O)(CP(=O)(OCOC(=O)C(C)(C)C)OCOC(=O)C(C)(C)C)OCOC(=O)C(C)(C)C)CO (centres unmarked) [Compound 8]
IFN-γ potency of prodrug 8 relative to its salt 7 [2]: 100 times
EC50 [2]: > 1 µM

C/C(=C\CCCCP(=O)(OCOC(=O)C(C)(C)C)OCOC(=O)C(C)(C)C)CO [Compound 11, (E)-(((7-hydroxy-6-methylhept-5-en-1-yl)phosphoryl)bis(oxy))bis(methylene) bis(2,2-dimethylpropanoate)]
parent ion detected in media relative to t = 0 [4]: less than 1%
stimulation of T cell proliferation (Vγ9Vδ2 T cells [1]; concentrations up to 100 μM): neither prodrug 11 nor salt 10 (Supplemental Figure S1B) stimulated T cell proliferation
stimulation of IFN-γ production ([2]; concentrations up to 100 μM, 48 hours): did not stimulate

CC(C)=CCCCCP(=O)(OCOC(=O)C(C)(C)C)OCOC(=O)C(C)(C)C [Compound 14, (((6-Methylhept-5-en-1-yl)phosphoryl)bis(oxy))bis(methylene) bis(2,2-dimethylpropanoate)]
signs of Vγ9Vδ2 T cell stimulation (Vγ9Vδ2 T cells [1]): neither intermediate 14 nor 15 displayed signs of Vγ9Vδ2 T cell stimulation

COP(=O)(CCCC/C=C(\C)CO)OC [Compound 15, Dimethyl (E)-(7-hydroxy-6-methylhept-5-en-1-yl) phosphonate]
signs of Vγ9Vδ2 T cell stimulation (Vγ9Vδ2 T cells [1]): neither intermediate 14 nor 15 displayed signs of Vγ9Vδ2 T cell stimulation

O=P([O-])([O-])OP(=O)([O-])[O-].[Na+].[Na+].[Na+].[Na+] [NaPP, sodium diphosphate]
stimulation of IFN-γ production [2, 5]: Neither zoledronate (4) nor sodium diphosphate stimulated IFN-γ production
